Experimental findings from ChEMBL document CHEMBL1800025 (J Med Chem, 2011) are described below.

The target in test [1] is T1, Serine/threonine-protein kinase pim-1 (Homo sapiens, UniProt P11309). The test is described as follows: Inhibition of human recombinant Pim1. An outline of the steps:
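Kinase assayed in buffer C (25 mM Mops pH 7.2, 60 mM beta-glycerophosphate, 30 mM p-nitrophenylphosphate, 15 mM MgCl2, 5 mM EGTA, 1 mM DTT, 0.1 mM vanadate) with 1 mg/mL histone H1. DMSO controls.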
Target sequence in this assay (P11309 whole entry): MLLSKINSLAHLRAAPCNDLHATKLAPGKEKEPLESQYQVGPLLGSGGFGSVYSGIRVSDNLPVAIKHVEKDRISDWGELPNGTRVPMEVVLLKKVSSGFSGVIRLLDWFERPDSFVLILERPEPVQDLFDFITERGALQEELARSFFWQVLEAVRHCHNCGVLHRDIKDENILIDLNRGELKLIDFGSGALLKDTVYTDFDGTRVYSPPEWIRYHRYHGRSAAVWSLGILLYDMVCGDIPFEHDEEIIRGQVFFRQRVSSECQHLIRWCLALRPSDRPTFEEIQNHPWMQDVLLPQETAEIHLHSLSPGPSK

The target of test [2] is Dual specificity tyrosine-phosphorylation-regulated kinase 1A (Rattus norvegicus) (UniProt Q63470). The test is described as follows: Inhibition of rat recombinant GST-tagged DYRK1A using KKISGRLSPIMTEQ as substrate and [gamma32]-ATP at 10 uM after 30 mins by scintillation counting. An outline of the steps: (§1)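 GST fusion kinases expressed in E. coli and purified on glutathione-agarose; DYRK1A is rat, DYRK2 is human. Assay buffer A (25 mM Tris-HCl pH 7.5, 10 mM MgCl2, 1 mM EGTA, 1 mM DTT, 50 μg/mL heparin) plus 0.15 mg/mL BSA. Woodtide 1.5 μg/assay with 15 μM [γ-33P]ATP, 30 min at 30 C. Product captured on P81 paper, washed in 1% phosphoric acid, scintillation counted. Activity expressed as percent of uninhibited control.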

Test [3] has as its target T2, Dual specificity tyrosine-phosphorylation-regulated kinase 2 (Homo sapiens) (UniProt Q92630).
T2 sequence (whole entry): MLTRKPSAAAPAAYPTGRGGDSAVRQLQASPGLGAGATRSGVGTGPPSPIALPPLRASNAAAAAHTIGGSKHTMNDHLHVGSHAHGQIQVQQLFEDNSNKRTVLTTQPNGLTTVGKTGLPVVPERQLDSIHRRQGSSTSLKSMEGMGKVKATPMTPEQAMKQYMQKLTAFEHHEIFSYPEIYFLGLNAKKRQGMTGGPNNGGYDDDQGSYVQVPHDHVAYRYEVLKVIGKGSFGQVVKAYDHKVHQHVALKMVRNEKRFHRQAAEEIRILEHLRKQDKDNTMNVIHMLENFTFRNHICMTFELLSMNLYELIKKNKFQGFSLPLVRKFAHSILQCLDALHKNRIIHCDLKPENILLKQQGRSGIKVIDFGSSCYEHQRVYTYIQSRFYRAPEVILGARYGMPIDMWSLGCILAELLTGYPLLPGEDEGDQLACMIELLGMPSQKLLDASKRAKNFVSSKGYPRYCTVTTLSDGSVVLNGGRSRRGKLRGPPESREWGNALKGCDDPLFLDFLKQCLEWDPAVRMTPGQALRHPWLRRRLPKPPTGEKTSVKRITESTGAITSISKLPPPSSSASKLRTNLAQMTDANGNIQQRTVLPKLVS
The test is described as follows: Inhibition of human recombinant GST-tagged DYRK2 using […] as substrate and [gamma32]-ATP at 10 uM after 30 mins by scintillation counting. An outline of the steps:
as §1

Test [4] deals with Dual specificity protein kinase CLK1 (Mus musculus) (UniProt P22518). The experiment in a line: Inhibition of mouse recombinant GST-tagged CLK1 using GRSRSRSRSRSR as substrate at 10 uM. An outline of the steps: (§2)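 Mouse GST-fusion CLK1 or CLK3 expressed in E. coli. Assay buffer A (Tris-HCl pH 7.5, MgCl2, EGTA, DTT, heparin) plus 0.15 mg/mL BSA. RS peptide 1 μg/assay, 15 μM ATP final, 30 C. Blank subtracted; activity expressed as percent of activity without inhibitor. DMSO controls. Concentration range up to 10 μM.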
Dual specificity protein kinase CLK1 (Mus musculus), sequence (P22518 whole entry, looked up, the tested form may be a part): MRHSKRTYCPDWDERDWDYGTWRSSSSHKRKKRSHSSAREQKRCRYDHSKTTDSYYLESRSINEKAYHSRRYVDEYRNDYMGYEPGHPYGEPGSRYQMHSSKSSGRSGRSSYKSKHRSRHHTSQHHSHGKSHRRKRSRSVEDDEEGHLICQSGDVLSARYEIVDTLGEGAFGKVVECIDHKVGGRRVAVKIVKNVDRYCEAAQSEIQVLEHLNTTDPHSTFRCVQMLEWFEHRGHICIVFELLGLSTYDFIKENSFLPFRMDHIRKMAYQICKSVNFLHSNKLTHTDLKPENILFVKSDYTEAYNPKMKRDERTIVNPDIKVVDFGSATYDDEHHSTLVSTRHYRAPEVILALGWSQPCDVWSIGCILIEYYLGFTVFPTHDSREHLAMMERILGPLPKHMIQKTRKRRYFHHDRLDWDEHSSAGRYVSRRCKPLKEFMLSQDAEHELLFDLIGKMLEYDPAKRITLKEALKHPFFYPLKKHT

In test [5] the target is Dual specificity protein kinase CLK3 (Mus musculus) (UniProt O35492). The test is described as follows: Inhibition of mouse recombinant GST-tagged CLK3 using GRSRSRSRSRSR as substrate at 10 uM. Put shortly: as §2
Dual specificity protein kinase CLK3 (Mus musculus), sequence (O35492 whole entry): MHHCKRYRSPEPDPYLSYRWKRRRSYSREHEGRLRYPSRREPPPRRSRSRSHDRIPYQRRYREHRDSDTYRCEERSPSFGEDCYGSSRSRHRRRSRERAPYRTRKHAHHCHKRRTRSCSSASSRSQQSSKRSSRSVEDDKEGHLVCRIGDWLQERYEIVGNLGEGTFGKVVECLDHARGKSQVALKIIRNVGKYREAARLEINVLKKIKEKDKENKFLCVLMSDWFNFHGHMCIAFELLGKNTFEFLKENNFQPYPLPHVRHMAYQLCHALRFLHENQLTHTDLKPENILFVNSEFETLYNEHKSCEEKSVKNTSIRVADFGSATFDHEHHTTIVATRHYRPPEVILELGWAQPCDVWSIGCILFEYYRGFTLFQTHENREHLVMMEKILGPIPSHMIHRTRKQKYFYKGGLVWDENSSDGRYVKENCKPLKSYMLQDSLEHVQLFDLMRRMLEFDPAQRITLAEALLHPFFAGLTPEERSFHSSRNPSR
Test [6] deals with Cyclin-dependent kinase 5/CDK5 activator 1 (Homo sapiens) (UniProt Q00535+Q15078). The test is described as follows: Inhibition of human recombinant CDK5/p25 at 10 uM. In kind it is protein-complex assay. An outline of the steps:
(§3)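 Kinase assayed in buffer C (25 mM Mops pH 7.2, 60 mM beta-glycerophosphate, 30 mM p-nitrophenylphosphate, 15 mM MgCl2, 5 mM EGTA, 1 mM DTT, 0.1 mM vanadate) with 1 mg/mL histone H1. 15 μM ATP final, 30 C. Activity is percent of activity without inhibitor, after blank subtraction. DMSO controls.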

A further test is filed under the species Sus scrofa. The experiment in a line: Inhibition of pig brain CK1 delta/epsilon using RRKHAAIGpSAYSITA as substrate at 10 uM. An outline of the steps:
(§4)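 Native CK1δ/ε from porcine brain, assayed in 3-fold diluted buffer C with 25 μM CKS peptide substrate. 15 μM ATP final, 30 C. Activity is percent of uninhibited control after blank subtraction, with DMSO controls. Inhibitor tested over a range of concentrations up to 10 μM.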

Test [7] concerns Cyclin-dependent kinase 5/p25 (Homo sapiens). The test is described as follows: Inhibition of human recombinant CDK5/p25 at 10 uM.
The target in test [8] is Dual specificity tyrosine-phosphorylation-regulated kinase 1A (Rattus norvegicus, UniProt Q63470). The experiment in a line: Inhibition of rat recombinant GST-tagged DYRK1A using KKISGRLSPIMTEQ as substrate and [gamma32]-ATP after 30 mins by scintillation counting. An outline of the steps:
(§5)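 GST fusion kinases expressed in E. coli and purified on glutathione-agarose; DYRK1A is rat, DYRK2 is human. Assay buffer A (25 mM Tris-HCl pH 7.5, 10 mM MgCl2, 1 mM EGTA, 1 mM DTT, 50 μg/mL heparin) plus 0.15 mg/mL BSA. Product captured on P81 paper, washed in 1% phosphoric acid, scintillation counted. Activity expressed as percent of uninhibited control.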

Test [9] deals with Dual specificity protein kinase CLK1 (Mus musculus, UniProt P22518). The test is described as follows: Inhibition of mouse recombinant GST-tagged CLK1 using GRSRSRSRSRSR as substrate. An outline of the steps: as §2
Dual specificity protein kinase CLK1, sequence (P22518 whole entry): as the sequence (P22518 whole entry, looked up, the tested form may be a part) above
In test [10] the target is Dual specificity protein kinase CLK3 (Mus musculus, UniProt O35492). The test is described as follows: Inhibition of mouse recombinant GST-tagged CLK3 using GRSRSRSRSRSR as substrate. Put shortly: as §2
Dual specificity protein kinase CLK3, sequence (O35492 whole entry): as the sequence (O35492 whole entry) above
For test [11], the target named is Glycogen synthase kinase-3 (Sus scrofa, UniProt B2LUN4+I6LNT8). The test is described as follows: Inhibition of pig brain GSK-3alpha/beta using YRRAAVPPSPSLSRHSSPHQSpEDEEE as substrate. An outline of the steps:
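Compounds were tested at various concentrations, the highest being 10 μM, with DMSO dilution controls. Blanks were subtracted and activity was expressed as percent of the uninhibited maximum.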

Test [12] has as its target T3, Dual specificity tyrosine-phosphorylation-regulated kinase 3 (Homo sapiens) (UniProt O43781).
T3 sequence (whole entry): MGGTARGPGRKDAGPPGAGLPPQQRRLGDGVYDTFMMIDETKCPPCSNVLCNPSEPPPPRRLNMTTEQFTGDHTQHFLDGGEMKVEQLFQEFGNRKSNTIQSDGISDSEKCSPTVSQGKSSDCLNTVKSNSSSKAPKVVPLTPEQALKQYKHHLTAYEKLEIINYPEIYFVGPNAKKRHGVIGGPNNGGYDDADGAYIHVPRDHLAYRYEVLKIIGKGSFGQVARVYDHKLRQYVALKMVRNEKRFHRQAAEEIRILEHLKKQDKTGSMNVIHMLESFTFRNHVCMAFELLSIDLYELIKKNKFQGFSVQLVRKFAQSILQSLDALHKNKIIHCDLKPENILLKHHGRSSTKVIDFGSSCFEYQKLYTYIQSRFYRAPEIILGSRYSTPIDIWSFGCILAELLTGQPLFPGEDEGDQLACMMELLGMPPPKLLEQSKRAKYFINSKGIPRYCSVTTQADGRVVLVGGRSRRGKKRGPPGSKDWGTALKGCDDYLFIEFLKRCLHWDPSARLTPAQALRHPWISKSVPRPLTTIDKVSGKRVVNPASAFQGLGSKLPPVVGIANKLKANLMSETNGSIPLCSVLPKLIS
The test is described as follows: Inhibition of recombinant DYRK3-mediated SR 9G8 protein phosphorylation at 10 uM after 30 mins by SDS-PAGE followed by autoradiography. An outline of the steps: (§6)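 Recombinant SR protein 9G8 (87 ng) phosphorylated by each kinase, diluted to equal specific activity toward RS peptide. 15 μM [γ-33P]ATP, 30 min at 30 C, with or without 10 μM inhibitor. Reaction stopped in loading buffer; SDS-PAGE and autoradiography.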

Test [13] has as its target Dual specificity protein kinase CLK1 (Homo sapiens) (UniProt P49759). The test is described as follows: Inhibition of recombinant CLK1-mediated SR 9G8 protein phosphorylation at 10 uM after 30 mins by SDS-PAGE followed by autoradiography. Put shortly:
as §6

Test [14] has the same target. The test is described as follows: Inhibition of CLK1-mediated SRp55 protein phosphorylation in TNFalpha-stimulated human HMEC1 cells after 1 hr by Western blot analysis. In kind it is cell-based. Put shortly: (§7)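 HMEC-1 cells grown in endothelial medium with 5% FCS at 37 C, 5% CO2. Serum-starved 1 h in basal medium, pretreated 1 h with inhibitor at varying concentrations, then stimulated with 10 ng/mL TNF-alpha. Lysed 2 min after stimulation. Phospho-SRp75 and phospho-SRp55 detected by Western blot with mAb1H4, GAPDH as loading control, quantified by densitometry. At least 3 independent experiments.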

Test [15] addresses Dual specificity protein kinase CLK3 (Homo sapiens) (UniProt P49761). The test is described as follows: Inhibition of CLK3-mediated SRp55 protein phosphorylation in TNFalpha-stimulated human HMEC1 cells after 1 hr by Western blot analysis. In kind it is cell-based. Put shortly: as §7
Test [16] concerns the target Dual specificity protein kinase CLK1 (Homo sapiens) (UniProt P49759). The test is described as follows: Inhibition of CLK1-mediated SRp75 protein phosphorylation in TNFalpha-stimulated human HMEC1 cells after 1 hr by Western blot analysis. In kind it is cell-based. Put shortly:
as §7
A general note: A western blot detects proteins with antibodies after separation by electrophoresis.

Test [17] has as its target Dual specificity protein kinase CLK3 (Homo sapiens) (UniProt P49761). The test is described as follows: Inhibition of CLK3-mediated SRp75 protein phosphorylation in TNFalpha-stimulated human HMEC1 cells after 1 hr by Western blot analysis. In kind it is cell-based. An outline of the steps:
as §7

Test [18] addresses Dual specificity protein kinase CLK1 (Homo sapiens) (UniProt P49759). The test is described as follows: Inhibition of CLK1 transfected in human HeLa cells assessed as increase in exon inclusion ratio after 24 hrs by RT-PCR analysis. In kind it is cell-based. An outline of the steps:
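HeLa cells were transfected with […], with kinase-dead CLK1/K190R as comparator. Inhibitors at varying doses were added 3 h post-transfection, with 0.5% DMSO final in all cultures. Cells were harvested 24 h post-transfection, total RNA was extracted, and E1A splicing products were analysed by RT-PCR. Isoform molar ratios were measured by Bioanalyzer to give the exon inclusion ratio. Three independent samples were used.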

Test [19] has as its target T2, Dual specificity tyrosine-phosphorylation-regulated kinase 2 (Homo sapiens). The note with it: 10 uM.
For test [20], the target named is Dual specificity protein kinase CLK2 (Homo sapiens) (UniProt P49760). The note with it: 10 uM.
Dual specificity protein kinase CLK2 (Homo sapiens), sequence (P49760 whole entry, looked up): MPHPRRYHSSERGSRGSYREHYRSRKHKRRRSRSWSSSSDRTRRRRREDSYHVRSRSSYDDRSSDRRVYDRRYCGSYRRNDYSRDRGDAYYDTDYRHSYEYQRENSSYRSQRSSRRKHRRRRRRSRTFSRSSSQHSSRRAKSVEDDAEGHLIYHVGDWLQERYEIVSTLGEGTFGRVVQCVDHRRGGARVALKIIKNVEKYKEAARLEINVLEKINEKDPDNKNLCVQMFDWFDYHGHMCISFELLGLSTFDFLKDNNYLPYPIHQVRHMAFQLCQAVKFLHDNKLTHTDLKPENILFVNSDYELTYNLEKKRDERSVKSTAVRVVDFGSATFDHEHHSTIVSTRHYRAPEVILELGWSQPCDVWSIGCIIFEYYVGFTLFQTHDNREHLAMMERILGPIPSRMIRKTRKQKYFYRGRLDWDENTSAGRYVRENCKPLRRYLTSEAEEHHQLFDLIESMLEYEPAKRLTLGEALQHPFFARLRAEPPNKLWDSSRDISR
The target in test [21] is Dual specificity protein kinase CLK4 (Homo sapiens) (UniProt Q9HAZ1). The settings on record: 10 uM.
Dual specificity protein kinase CLK4 (Homo sapiens), sequence (Q9HAZ1 whole entry, looked up): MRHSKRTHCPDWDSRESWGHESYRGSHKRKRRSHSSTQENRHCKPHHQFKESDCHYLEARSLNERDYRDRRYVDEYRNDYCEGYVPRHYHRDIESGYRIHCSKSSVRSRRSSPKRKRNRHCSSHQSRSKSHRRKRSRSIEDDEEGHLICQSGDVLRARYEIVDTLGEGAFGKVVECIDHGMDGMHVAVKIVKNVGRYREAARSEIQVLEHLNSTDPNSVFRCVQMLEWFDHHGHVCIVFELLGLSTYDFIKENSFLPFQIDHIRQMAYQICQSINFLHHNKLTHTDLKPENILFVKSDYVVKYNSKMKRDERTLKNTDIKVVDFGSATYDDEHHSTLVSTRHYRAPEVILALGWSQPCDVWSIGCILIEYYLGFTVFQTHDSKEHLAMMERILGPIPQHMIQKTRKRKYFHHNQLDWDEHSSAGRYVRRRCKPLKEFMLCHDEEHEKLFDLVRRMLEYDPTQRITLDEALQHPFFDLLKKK
For test [22], the target named is T4, Dual specificity tyrosine-phosphorylation-regulated kinase 2 (Homo sapiens, UniProt Q92630).
T4 sequence (Q92630 whole entry): T2 sequence (whole entry)
The experiment in a line: Inhibition of human recombinant GST-tagged DYRK2 using KKISGRLSPIMTEQ as substrate and [gamma32]-ATP after 30 mins by scintillation counting. Put shortly:
as §5

Test [23] is described as follows: Inhibition of pig brain CK1 delta/epsilon using RRKHAAIGpSAYSITA as substrate. Also on record: species or system Sus scrofa. An outline of the steps: as §4
Test [24] deals with T1, Serine/threonine-protein kinase pim-1. The test is described as follows: Inhibition of human recombinant Pim1 at 10 uM. Put shortly:
as §3
Target sequence in this assay (P11309 whole entry, looked up): as the sequence (P11309 whole entry) above

The source made the active and inactive calls. The rule behind the calls is not given here.

Dual specificity protein kinase CLK1 (Homo sapiens), sequence (P49759 whole entry, looked up, canonical isoform): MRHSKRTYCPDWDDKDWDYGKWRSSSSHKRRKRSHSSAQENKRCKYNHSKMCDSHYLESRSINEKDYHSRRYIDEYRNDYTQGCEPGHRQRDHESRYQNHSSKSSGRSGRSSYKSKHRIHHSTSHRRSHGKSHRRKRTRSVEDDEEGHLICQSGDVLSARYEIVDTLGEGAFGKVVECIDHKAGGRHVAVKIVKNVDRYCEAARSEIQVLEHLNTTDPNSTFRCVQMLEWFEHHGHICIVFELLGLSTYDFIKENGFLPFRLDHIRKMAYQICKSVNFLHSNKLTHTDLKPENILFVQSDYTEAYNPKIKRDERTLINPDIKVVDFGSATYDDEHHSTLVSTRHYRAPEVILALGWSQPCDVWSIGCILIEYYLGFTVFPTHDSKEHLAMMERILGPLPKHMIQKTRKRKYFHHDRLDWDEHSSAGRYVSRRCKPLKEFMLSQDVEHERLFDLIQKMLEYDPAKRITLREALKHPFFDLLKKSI
Cyclin-dependent kinase 5/CDK5 activator 1 (Homo sapiens), sequence (Q00535 whole entry): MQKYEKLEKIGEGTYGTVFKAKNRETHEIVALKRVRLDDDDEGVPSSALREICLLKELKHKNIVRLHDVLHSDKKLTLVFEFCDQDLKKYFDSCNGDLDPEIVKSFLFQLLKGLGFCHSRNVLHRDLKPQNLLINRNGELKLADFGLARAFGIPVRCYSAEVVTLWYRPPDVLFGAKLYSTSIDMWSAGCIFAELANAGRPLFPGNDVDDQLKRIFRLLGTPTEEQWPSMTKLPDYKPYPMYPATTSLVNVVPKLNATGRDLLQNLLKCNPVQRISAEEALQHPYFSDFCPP
Cyclin-dependent kinase 5/CDK5 activator 1 (Homo sapiens), sequence (Q15078 99-307 partner limits assumed): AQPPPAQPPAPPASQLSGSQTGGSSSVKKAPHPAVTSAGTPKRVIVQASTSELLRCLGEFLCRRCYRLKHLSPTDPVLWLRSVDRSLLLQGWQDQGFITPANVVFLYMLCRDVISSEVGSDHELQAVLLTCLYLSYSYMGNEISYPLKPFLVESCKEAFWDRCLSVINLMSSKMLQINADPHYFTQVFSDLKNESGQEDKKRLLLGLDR
Dual specificity protein kinase CLK3 (Homo sapiens), sequence (P49761 whole entry, looked up): as the sequence (O35492 whole entry) above, with I55L, H64R, C83Y, S86P, A99G, S484T counted along it

As to `CCCNC1=N/C(=C\c2ccc3c(c2)OC(F)(F)O3)C(=O)N1C`, the IC50 in [1] is more than 10 µM. Also, the inhibition result (in test [2]; in [3]; in [4]; in [5]; in [6]; in the test listed under Sus scrofa) was “inactive” throughout. In [7], the inhibition result was “inactive”.

On to `O=C1NC(Nc2ccccc2)=N/C1=C\c1ccc2c(c1)OCO2`, for which the concentration for half-maximal inhibition (IC50) in test [8] was 0.04 µM; in [9] it was 0.015 µM; in test [10], more than 10 µM; in [11], more than 10 µM. For the same molecule, the inhibition entry in the test listed under Sus scrofa is “inactive”. Moreover, the inhibition entry in [12], in test [13], in test [14], in [15], in test [16] and in [17] was “Active” each time. The inhibition entry in test [19], in test [20] and in test [21] was “Active” each time. Moreover, in test [18], the “increase in exon inclusion ratio” value is “Dose-dependent effect”.

Take `CN1C(=O)/C(=C/c2ccc3c(c2)OCO3)N=C1N` [LEUCETTAMINE B]: the IC50 in test [8] is 2.8 µM; in [22] it was 1.5 µM; in test [9] it was 0.4 µM; in [10], 6.4 µM; in [11] it was more than 10 µM; in test [23], more than 10 µM. Besides, the 50% inhibitory concentration (IC50) in [1] was more than 10 µM.

Consider `CN1C(=O)/C(=C/c2ccc3c(c2)OCO3)N=C1Nc1ccc2c(c1)OCCO2`, for which the half-inhibitory concentration (IC50) in test [8] is 0.22 µM; in test [9], 0.22 µM; in test [10], 3.6 µM; in [23] it was more than 10 µM; in [1], 2.2 µM.

For `CN1C(=O)/C(=C/c2ccc3c(c2)OCO3)N=C1NCC1CC1`, the IC50 is 0.2 µM in [8]; 0.34 µM in [22]; 0.13 µM in test [9]; 0.51 µM in test [10]; more than 10 µM in test [23]; 2.1 µM in test [1].

With `CCCNC1=N/C(=C\c2ccc(Br)cc2)C(=O)N1C`, the IC50 in test [10] was 8.8 µM. The inhibition result (in test [3]; in [4]; in [6]; in the test listed under Sus scrofa; in [24]) was “inactive” each time.

Broadly, the IC50 is the point on the concentration scale where inhibition reaches its midpoint.
